# In ChEMBL document CHEMBL1821578, “Bioactive A-type proanthocyanidins from Cinnamomum cassia” (J Nat Prod, 2011):
# Experiments:
# [1] = biological target: T1, Prostaglandin G/H synthase 2 (Homo sapiens) (UniProt P35354); test: Inhibition of human recombinant COX2 expressed in Sf9 cells at 1000 ug/mL
# T1 sequence (whole entry): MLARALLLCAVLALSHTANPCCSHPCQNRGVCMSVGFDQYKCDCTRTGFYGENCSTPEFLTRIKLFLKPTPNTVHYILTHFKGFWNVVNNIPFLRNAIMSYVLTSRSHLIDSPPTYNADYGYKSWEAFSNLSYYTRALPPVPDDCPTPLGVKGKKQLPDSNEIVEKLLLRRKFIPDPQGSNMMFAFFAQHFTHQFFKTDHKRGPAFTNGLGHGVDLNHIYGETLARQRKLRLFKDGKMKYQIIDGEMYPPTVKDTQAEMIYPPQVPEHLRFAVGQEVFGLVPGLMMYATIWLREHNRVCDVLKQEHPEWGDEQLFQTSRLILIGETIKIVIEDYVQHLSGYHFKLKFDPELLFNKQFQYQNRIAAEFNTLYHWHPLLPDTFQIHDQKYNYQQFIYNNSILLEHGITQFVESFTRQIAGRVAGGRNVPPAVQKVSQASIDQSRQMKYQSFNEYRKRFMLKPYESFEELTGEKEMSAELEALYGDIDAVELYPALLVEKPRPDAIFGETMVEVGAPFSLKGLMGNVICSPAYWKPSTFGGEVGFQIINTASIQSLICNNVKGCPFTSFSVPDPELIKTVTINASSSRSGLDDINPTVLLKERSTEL
# Procedure, shortened: (§1)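 Enzyme: human recombinant COX-2 produced in Sf9 cells, assayed by a previously published procedure. Each compound was run in triplicate at three log-spaced levels (10, 100 and 1000 μg/mL). Inhibition of enzyme activity is the read-out.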
# [2] = biological target: T1, Prostaglandin G/H synthase 2 (Homo sapiens); test: Inhibition of human recombinant COX2 expressed in Sf9 cells at 10 ug/mL; procedure, shortened: as §1
# [3] = biological target: T1, Prostaglandin G/H synthase 2 (Homo sapiens); test: Inhibition of human recombinant COX2 expressed in Sf9 cells at 100 ug/mL; procedure, shortened: as §1
inhibition [1] [%],inhibition [2] [%],inhibition [3] [%],SMILES
95,2,44,Oc1cc(O)c2c(c1)O[C@@]1(c3ccc(O)c(O)c3)Oc3cc(O)c4c(c3[C@@H]2[C@H]1O)O[C@H](c1ccc(O)c(O)c1)[C@H](O)[C@H]4c1c(O)cc(O)c2c1O[C@H](c1ccc(O)c(O)c1)[C@@H](O)C2 (mixture of isomers)
97,38,52,Oc1cc(O)c2c(c1)O[C@H](c1ccc(O)c(O)c1)[C@H](O)[C@H]2c1c(O)c2c(c3c1O[C@]1(c4ccc(O)c(O)c4)Oc4cc(O)cc(O)c4[C@H]3[C@H]1O)O[C@H](c1ccc(O)c(O)c1)[C@H](O)[C@H]2c1c(O)cc(O)c2c1O[C@H](c1ccc(O)c(O)c1)[C@@H](O)C2 (mixture of isomers)
86,19,27,Oc1cc(O)c2c(c1)O[C@@]1(c3ccc(O)c(O)c3)Oc3cc(O)c4c(c3[C@@H]2[C@H]1O)O[C@H](c1ccc(O)c(O)c1)[C@H](O)[C@H]4c1c(O)cc(O)c2c1O[C@H](c1ccc(O)c(O)c1)[C@H](O)C2 (mixture of isomers)
94,14,86,Oc1cc(O)c2c(c1)O[C@H](c1ccc(O)c(O)c1)[C@H](O)[C@H]2c1c(O)c2c(c3c1O[C@]1(c4ccc(O)c(O)c4)Oc4cc(O)cc(O)c4[C@H]3[C@H]1O)O[C@H](c1ccc(O)c(O)c1)[C@H](O)[C@H]2c1c(O)cc(O)c2c1O[C@H](c1ccc(O)c(O)c1)[C@H](O)C2 (mixture of isomers)
